Source: ChEMBL document CHEMBL1759856, “Synthesis and study of 2-amino-7-bromofluorenes modified with nitroxides and their precursors as dual anti-amyloid and antioxidant active compounds” (Eur J Med Chem, 2011)
The source made the active and inactive calls. No cut-off for these calls is given here.

How the values were obtained:
[1] = Antioxidant activity assessed as hydroxyl radical scavenging activity at 0.2 to 10 uM; assay type: functional
Method in brief: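 Hydroxyl radical scavenging was measured with a commercial HORAC kit, per the manufacturer's protocol, at compound concentrations of 0.2, 1 and 10 µM. Read-out was fluorescence (ex 485 nm, em 530 nm) of a reporter that is inversely proportional to surviving radical. Distilled water served as control.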

HBMEC [2] = assay: Antiinflammatory activity in HBMEC cells assessed as inhibition of TGRL lipolysis-induced IL-8 gene expression by RT-PCR analysis relative to control; assay type: functional, cell-based; details: Homo sapiens
Method in brief: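 HBMEC (passage 6) were grown in serum-free or 10%-serum complete medium on attachment factor at 37°C in 5% CO2. Cells were pretreated 30 min with 200 µM compound, then exposed 3 h to TGRL (150 mg/dL) plus lipoprotein lipase (2 U/mL), preincubated together 30 min at 37°C. IL-8 mRNA was measured by SYBR Green qRT-PCR, normalized to GAPDH, comparative CT; N = 3.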

[3] = Antioxidant activity assessed as peroxyl radical scavenging activity at 10 uM by fluorescence quenching assay; assay type: functional
Method in brief: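 Peroxyl radicals were assayed with a commercial ORAC kit, per the manufacturer's protocol, with compound at 10 µM. The read-out was quenching of indicator fluorescence (ex 480 nm, em 520 nm).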

[4] = Antioxidant activity assessed as hydroxyl radical scavenging activity by electron paramagnetic resonance spectra analysis; assay type: functional; set-up: concentration or dose not given beside the values
Method in brief: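 For EPR, 9 µl of ROS mixture was combined immediately with 1 µl of compound from a 2 mM stock. About 5 µl was loaded into a sealed quartz capillary for measurement.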

[5] = Antioxidant activity assessed as peroxyl radical scavenging activity by electron paramagnetic resonance spectra analysis; assay type: functional
HBMEC [6] = assay: Antiinflammatory activity in HBMEC cells assessed as inhibition of TGRL lipolysis-induced COX-2 gene expression by RT-PCR analysis relative to control; assay type: functional, cell-based; details: Homo sapiens
Method in brief: (§1)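 Human brain microvascular endothelial cells (passage 6) grown at 37°C, 5% CO2; pre-treated 30 min with 200 µM compound, then 3 h with TGRL (150 mg/dL) plus lipoprotein lipase (2U/mL), pre-incubated together 30 min at 37°C. Total RNA reverse-transcribed; SYBR Green real-time PCR normalised to GAPDH, comparative CT method; N = 3.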

HBMEC [7] = assay: Antiinflammatory activity in HBMEC cells assessed as inhibition of TGRL lipolysis-induced ATF3 gene expression by RT-PCR analysis relative to control; assay type: functional, cell-based; details: Homo sapiens; method in brief: as §1

SMILES	Activity [1]	Activity (HBMEC [2])	Activity [3]	Activity [4] [%]	Activity [5] [%]	fold change (FC) (HBMEC [6])	fold change (FC) (HBMEC [7])
CC1(C)C=C(CNc2ccc3c(c2)Cc2cc(Br)ccc2-3)CC(C)(C)N1O	Active	Active	Active	61	80		
CC1(C)CC(O)CC(C)(C)N1[O]	Active		Active				
CN(CC1=CC(C)(C)N([O])C1(C)C)c1ccc2c(c1)Cc1cc(Br)ccc1-2	Active		Active	18		2.7	18.3
CN(C)c1ccc2c(c1)Cc1cc(Br)ccc1-2	Active		Active				
CC1(C)C=C(CNc2ccc3c(c2)Cc2cc(Br)ccc2-3)CC(C)(C)N1[O]	Active	Active	Active	26			
CN(CC1=CC(C)(C)NC1(C)C)c1ccc2c(c1)Cc1cc(Br)ccc1-2	Active	inactive	Active	18	100		
CN1C(C)(C)C=C(CNc2ccc3c(c2)Cc2cc(Br)ccc2-3)C1(C)C	Active	inactive	Active	29	100		
CC1(C)C=C(CNc2ccc3c(c2)Cc2cc(Br)ccc2-3)C(C)(C)N1[O]	Active	inactive	Active	28	73		
CC1(C)C(Br)=C(CNc2ccc3c(c2)Cc2cc(Br)ccc2-3)C(C)(C)N1[O]	Active	inactive	Active	10			
